# Test results from ChEMBL document CHEMBL3351733, “Inhibition of the lymphoid tyrosine phosphatase: the effect of zinc(II) ions and chelating ligand fragments on enzymatic activity” (Bioorg Med Chem Lett, 2014).
# Activity calls are given as the source filed them. The rule behind the calls is not given here.
# How the values were obtained:
# [1] = target: T1, Tyrosine-protein phosphatase non-receptor type 22 (Homo sapiens, UniProt Q9Y2R2); experiment: Inhibition of LYP (unknown origin) using DiFMUP substrate incubated for 2 hrs
# T1 sequence (Q9Y2R2 whole entry): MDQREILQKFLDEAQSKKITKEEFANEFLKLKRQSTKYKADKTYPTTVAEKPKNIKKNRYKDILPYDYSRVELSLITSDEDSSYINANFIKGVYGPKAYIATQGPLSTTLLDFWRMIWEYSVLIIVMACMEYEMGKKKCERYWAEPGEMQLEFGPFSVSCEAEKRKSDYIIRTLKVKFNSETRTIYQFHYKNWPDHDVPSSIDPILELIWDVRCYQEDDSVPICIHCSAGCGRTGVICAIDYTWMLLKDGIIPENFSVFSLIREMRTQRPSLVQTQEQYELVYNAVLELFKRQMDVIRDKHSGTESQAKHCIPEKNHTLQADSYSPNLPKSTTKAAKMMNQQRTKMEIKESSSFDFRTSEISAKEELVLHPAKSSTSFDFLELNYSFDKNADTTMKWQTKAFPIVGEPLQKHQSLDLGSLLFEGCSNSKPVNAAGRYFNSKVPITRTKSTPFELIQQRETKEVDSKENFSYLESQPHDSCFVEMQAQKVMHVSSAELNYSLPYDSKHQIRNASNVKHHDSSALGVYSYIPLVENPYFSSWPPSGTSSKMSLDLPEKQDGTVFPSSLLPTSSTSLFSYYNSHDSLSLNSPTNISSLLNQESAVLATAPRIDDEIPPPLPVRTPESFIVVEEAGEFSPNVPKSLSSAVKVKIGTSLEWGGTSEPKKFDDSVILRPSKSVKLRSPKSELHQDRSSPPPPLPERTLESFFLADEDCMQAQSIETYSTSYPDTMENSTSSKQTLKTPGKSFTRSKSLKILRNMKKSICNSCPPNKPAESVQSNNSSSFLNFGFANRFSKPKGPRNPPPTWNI
# Method in brief: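 LYP preincubated with inhibitor for 0, 30, 60 and 120 min before activity was read, without added zinc. IC50 came from the dose-response after the 2 h incubation.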
# [2] = target: T2, Tyrosine-protein phosphatase non-receptor type 22 (Homo sapiens) (UniProt Q9Y2R2); experiment: Inhibition of LYP (unknown origin) at 20 to 100 uM incubated for 30 mins at 25 degC before addition of DiFMUP substrate
# T2 sequence (whole entry): T1 sequence (Q9Y2R2 whole entry)
# [3] = target: T2, Tyrosine-protein phosphatase non-receptor type 22 (Homo sapiens); experiment: Protection against 40 uM zinc-acetate-induced inhibition of LYP (unknown origin) at 80 uM incubated for 30 mins at 25 degC before addition of DiFMUP substrate
# [4] = target: T2, Tyrosine-protein phosphatase non-receptor type 22 (Homo sapiens); experiment: Inhibition of LYP (unknown origin) incubated for 30 mins at 25 degC before addition of DiFMUP substrate in presence of 5 uM zinc acetate; details: TDE = time-dependent effect
# Method in brief: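 Fragment screen and follow-up dose-response run with 5 μM zinc acetate added to the LYP assay, alongside a parallel series without zinc.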
# [5] = target: T3, Tyrosine-protein phosphatase non-receptor type 1 (Homo sapiens) (UniProt P18031); experiment: Inhibition of PTP1B (unknown origin)
# T3 sequence (whole entry): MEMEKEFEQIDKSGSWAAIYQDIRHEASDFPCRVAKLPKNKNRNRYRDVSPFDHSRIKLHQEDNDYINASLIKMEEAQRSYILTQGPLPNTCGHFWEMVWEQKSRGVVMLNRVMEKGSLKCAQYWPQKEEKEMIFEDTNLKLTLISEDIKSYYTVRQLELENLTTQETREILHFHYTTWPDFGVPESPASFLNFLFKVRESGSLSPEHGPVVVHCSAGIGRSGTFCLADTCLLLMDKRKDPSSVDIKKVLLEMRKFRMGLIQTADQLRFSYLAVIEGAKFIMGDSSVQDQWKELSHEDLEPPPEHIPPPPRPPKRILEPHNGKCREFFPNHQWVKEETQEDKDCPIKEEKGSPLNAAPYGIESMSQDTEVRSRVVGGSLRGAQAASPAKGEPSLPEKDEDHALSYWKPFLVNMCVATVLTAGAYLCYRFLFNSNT
# [6] = target: T4, Receptor-type tyrosine-protein phosphatase C (Homo sapiens) (UniProt P08575); experiment: Inhibition of CD45 (unknown origin)
# T4 sequence (whole entry): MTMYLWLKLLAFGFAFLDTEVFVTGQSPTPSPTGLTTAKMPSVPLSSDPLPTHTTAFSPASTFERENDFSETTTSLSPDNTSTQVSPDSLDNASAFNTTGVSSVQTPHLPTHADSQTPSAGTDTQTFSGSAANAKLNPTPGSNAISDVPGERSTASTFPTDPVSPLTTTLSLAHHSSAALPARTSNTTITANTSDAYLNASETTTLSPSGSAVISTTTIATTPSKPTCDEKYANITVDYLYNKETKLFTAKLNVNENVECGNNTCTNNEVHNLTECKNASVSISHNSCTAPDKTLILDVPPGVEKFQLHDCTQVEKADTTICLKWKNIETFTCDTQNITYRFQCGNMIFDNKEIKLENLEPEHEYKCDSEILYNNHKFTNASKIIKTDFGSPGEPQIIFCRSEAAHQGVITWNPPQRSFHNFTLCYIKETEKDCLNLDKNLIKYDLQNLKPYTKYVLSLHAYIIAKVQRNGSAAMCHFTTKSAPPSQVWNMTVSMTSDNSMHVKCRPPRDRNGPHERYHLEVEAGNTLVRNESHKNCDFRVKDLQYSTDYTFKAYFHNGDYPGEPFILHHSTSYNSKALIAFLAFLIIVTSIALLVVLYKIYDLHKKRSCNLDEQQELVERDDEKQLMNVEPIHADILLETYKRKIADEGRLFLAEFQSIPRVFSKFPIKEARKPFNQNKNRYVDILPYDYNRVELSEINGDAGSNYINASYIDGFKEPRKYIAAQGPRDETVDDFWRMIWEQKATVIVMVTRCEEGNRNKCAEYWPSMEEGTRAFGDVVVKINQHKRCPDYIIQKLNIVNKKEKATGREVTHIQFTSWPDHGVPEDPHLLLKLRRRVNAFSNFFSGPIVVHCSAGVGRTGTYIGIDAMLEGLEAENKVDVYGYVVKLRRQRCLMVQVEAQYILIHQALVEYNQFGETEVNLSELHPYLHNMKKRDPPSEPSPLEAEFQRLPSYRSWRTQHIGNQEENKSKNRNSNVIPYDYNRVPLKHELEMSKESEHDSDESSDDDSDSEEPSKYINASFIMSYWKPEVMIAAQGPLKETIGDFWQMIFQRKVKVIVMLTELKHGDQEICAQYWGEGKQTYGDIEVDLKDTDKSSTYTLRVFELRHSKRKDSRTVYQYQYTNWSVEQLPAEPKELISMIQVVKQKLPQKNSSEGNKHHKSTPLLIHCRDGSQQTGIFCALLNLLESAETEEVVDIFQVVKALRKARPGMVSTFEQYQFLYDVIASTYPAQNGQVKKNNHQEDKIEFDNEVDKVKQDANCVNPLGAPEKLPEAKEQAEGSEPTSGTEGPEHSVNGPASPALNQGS
# [7] = Inhibition of YopH (unknown origin)
Compound,IC50 [1],inhibition [2],Activity [3],also measured
O=C1C=C(O)C(=O)c2ccccc21 [LAWSONE],5600 nM,–,–,–
c1ccc(CNCc2ccccn2)nc1,–,inactive,Active,–
Oc1ccc2ccccc2c1O,2520 nM,–,–,inhibition [4]: tde; inhibition [5]: Active; inhibition [6]: Active; inhibition [7]: Active
O=C(O)c1cccc(C(=O)O)n1,–,inactive,Active,–
Oc1ccc(Cl)c2cccnc12,–,inactive,Active,–
"O=C1C=Cc2ccccc2C1=O [1,2-NAPHTHOQUINONE]",1100 nM,–,–,–
